Data: ChEMBL document CHEMBL2321832, “A Fluorescent Styrylquinoline with Combined Therapeutic and Diagnostic Activities against Alzheimer's and Prion Diseases” (ACS Med Chem Lett, 2013)
The source made the active and inactive calls. The rule behind the calls is not given here.

Assays:
[1] = Cytotoxicity against mouse ScGT1 cells assessed as cell viability at EC50 concentration after 5 days by fluorescence plate reader analysis; type: cell-based; settings: read-out: Activity
[2] = Antiprion activity against scrapie prion protein (unknown origin) infected in mouse ScGT1 cells assessed as inhibition of PrPSc replication by ELISA; type: cell-based
[3] = test system: ScGT1; assay: Antiprion activity against scrapie prion protein (unknown origin) infected in mouse ScGT1 cells assessed as decrease in PrPSc accumulation after 5 days measured following PK digestion by Western blot analysis; type: cell-based
[4] = Cytotoxicity against mouse ScGT1 cells assessed as cell viability at 1 uM after 5 days by fluorescence plate reader analysis; type: cell-based; settings: read-out: Activity
[5] = target: Major prion protein (Mus musculus) (UniProt P04925); assay: Inhibition of mouse PrP (23-230) fibril formation assessed as extension of lag phase at 50 uM by amyloid seeding assay
[6] = target: Amyloid-beta precursor protein (Homo sapiens) (UniProt P05067); assay: Inhibition of amyloid beta (1 to 42) (unknown origin) fibril formation at 1:1 compound to amyloid beta ratio after 24 hrs by Thioflavin T-based fluorometric assay
[7] = Permeability of the compound assessed as diffusion from donor plate through porcine brain lipid membrane into acceptor plate at pH 7.4 by PAMPA method; type: ADME; settings: pig, read-out: permeability
Method in brief: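 PAMPA permeability (Pe) reported as mean ± SD of two experiments. CNS+ assigned when Pe > 3.74 × 10⁻⁶ cm s⁻¹; CNS+/− when Pe lies between 3.74 × 10⁻⁶ and 1.50 × 10⁻⁶ cm s⁻¹.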

[8] = test system: ScGT1; assay: Binding affinity to PK-resistant scrapie prion protein (unknown origin) aggregate in mouse ScGT1 cells at 0.25 mM measured following PK digestion by fluorescence microscopy; type: cell-based
Method in brief: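 ScGT1 cells stained with 3·HCl at 0.25 mM after a proteinase K digestion step that removes PK-sensitive PrP^C. Uninfected GT1 cells processed the same way serve as control. Imaged by fluorescence microscopy, mainly with the FITC filter set and confirmed with the ThS filter set.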

[9] = test system: ScGT1; assay: Binding affinity to scrapie prion protein (unknown origin) aggregate in mouse ScGT1 cells at 0.84 mM measured following denaturation with 6 M guanidinium chloride by fluorescence microscopy; type: cell-based
Method in brief: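 Cells denatured with 6 M guanidinium chloride, then stained with 3·HCl at 0.84 mM (0.025%). Uninfected GT1 cells, with or without denaturation, serve as control. Imaged by fluorescence microscopy with FITC and ThS filter sets, nuclei counterstained with DAPI. Pattern compared with 0.025% Thioflavin S staining. A second line, ScN2a, was also used.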

[10] = Cytotoxicity against mouse ScGT1 cells assessed as cell viability at 10 uM after 5 days by fluorescence plate reader analysis; type: cell-based; settings: read-out: Activity
[11] = target: Amyloid-beta precursor protein (Homo sapiens) (UniProt P05067); assay: Binding affinity to amyloid beta (1 to 42) (unknown origin) at 0.5 uM by fluorescence analysis
[12] = target: Amyloid-beta precursor protein (Homo sapiens) (UniProt P05067); assay: Binding affinity to pre-aggregated amyloid beta (1 to 42) (unknown origin) at 25 nM by Thioflavin T-based fluorometric assay
[13] = target: Amyloid-beta precursor protein (Homo sapiens) (UniProt P05067); assay: Displacement of Thioflavin-T from pre-aggregated amyloid beta (1 to 42) (unknown origin) at >25 nM by fluorometric assay
[14] = target: Amyloid-beta precursor protein (Homo sapiens) (UniProt P05067); assay: Binding affinity to pre-aggregated amyloid beta (1 to 42) (unknown origin) assessed as hyperchromic effect at 5 uM by fluorescence analysis
Method in brief: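 Emission spectra of compound (5 μM) recorded in 10 mM phosphate buffer, pH 7.4, with and without aggregated Aβ42 (3 μM).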

Sequence of Amyloid-beta precursor protein (Homo sapiens) (P05067 whole entry, the tested form may be a part): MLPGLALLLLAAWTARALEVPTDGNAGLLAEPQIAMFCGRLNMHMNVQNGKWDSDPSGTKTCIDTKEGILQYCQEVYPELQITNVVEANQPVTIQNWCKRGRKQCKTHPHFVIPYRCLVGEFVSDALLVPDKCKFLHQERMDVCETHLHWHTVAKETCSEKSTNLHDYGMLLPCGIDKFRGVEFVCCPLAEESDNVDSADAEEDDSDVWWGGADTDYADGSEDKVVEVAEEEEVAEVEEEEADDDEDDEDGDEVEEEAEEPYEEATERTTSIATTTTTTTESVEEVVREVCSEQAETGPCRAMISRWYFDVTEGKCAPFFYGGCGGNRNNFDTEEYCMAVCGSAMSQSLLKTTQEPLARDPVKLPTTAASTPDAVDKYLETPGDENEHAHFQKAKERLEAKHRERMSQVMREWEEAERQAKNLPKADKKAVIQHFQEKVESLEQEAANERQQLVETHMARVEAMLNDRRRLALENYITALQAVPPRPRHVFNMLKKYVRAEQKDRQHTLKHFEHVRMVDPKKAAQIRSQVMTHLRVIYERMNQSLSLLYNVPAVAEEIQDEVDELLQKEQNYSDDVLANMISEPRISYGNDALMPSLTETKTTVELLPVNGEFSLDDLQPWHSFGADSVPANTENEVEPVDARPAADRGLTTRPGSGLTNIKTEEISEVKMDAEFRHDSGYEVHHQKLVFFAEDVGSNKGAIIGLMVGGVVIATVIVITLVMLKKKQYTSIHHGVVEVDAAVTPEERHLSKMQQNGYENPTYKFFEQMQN
Sequence of Major prion protein (Mus musculus) (P04925 whole entry): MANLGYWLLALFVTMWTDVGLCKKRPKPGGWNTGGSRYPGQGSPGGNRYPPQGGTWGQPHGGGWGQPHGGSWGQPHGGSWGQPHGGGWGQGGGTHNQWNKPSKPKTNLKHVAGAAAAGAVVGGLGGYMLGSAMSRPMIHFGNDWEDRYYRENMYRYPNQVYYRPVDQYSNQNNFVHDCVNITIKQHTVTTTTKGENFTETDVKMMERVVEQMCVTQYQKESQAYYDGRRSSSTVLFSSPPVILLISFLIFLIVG

Structure (SMILES)	viability at 120 h [1] [%]	EC50 [2] [nM]	inhibition [3]	viability at 120 h, 1 µM [4] [%]	TIME [5] [h]	inhibition [6]	Papp [7] [×10⁻⁶ cm/s]	inhibition ([6]; concentration not given here) [%]	Activity [8]	Activity [9]	viability at 120 h, 10 µM [10] [%]	Activity [11]	Activity [12]	Activity [13]	Activity [14]
CCN(CC)CCCC(C)Nc1c2ccc(Cl)cc2nc2ccc(OC)cc12 (centres undefined) [QUINACRINE]	100	400													
COc1ccc2nc(/C=C/c3ccccc3)ccc2c1	74.9	700	Dose-dependent effect	60	> 70	inactive	8.5								
Cc1ccc2nc(/C=C/c3ccccc3)ccc2c1	90.5	500	Dose-dependent effect	> 90	> 70	inactive	3								
COc1cc(/C=C/C(=O)CC(=O)/C=C/c2ccc(O)c(OC)c2)ccc1O								73							
O=C(CN1CCCC1)Nc1ccc(Cc2ccc(NC(=O)CN3CCCC3)cc2)cc1	93.4	1500	Dose-dependent effect												
Cc1ccc2nc(/C=C/c3ccc(N)cc3)ccc2c1	94.6	500	Dose-dependent effect	> 90	> 70		23.1	42.4	Active	Active	60	Active	Active	Active	Active
